Assay [1] in a line: RPL19A-GFP modulators, yeast TOR pathway, confirmation, cell-based, S. cerevisiae, flow cytometry, cherry picks, mother/daughter gates (AID 2270;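 active means GFP response below 50% of the DMSO control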). The conditions noted are these: S. cerevisiae RPL19A-GFP strain, 3 h, at 10 µM, stronger effect = lower value, 100 = same GFP as DMSO wells.
A short description of assay [2]: LAP4-GFP expression modulators in yeast, confirmation, cell-based, cherry picks, flow cytometry, mother/daughter gates (AID 2271;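 active means GFP response above 150% of the DMSO control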;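 further: ratio of sample to DMSO plate mean so 100% equals DMSO level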). The settings on record: S. cerevisiae LAP4-GFP strain, 3 h, at 10 µM, stronger effect = higher value, 100 means same as DMSO control. A digest of the protocol: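 System: Alexa 633-stained baker's yeast GFP-fusion strain; quantity: 0.2 OD600 cells; timing: compound exposure 3 h at 30 °C, end-over-end rotation; detection: HT flow cytometry, GFP fluorescence channel; measure: per-gate (all, mother, daughter) GFP response vs DMSO; control set: DMSO-only negative wells, rapamycin 400 ng/mL positive wells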

A short description of assay [3]: modulators of MEP2-GFP levels in yeast, confirmation, S. cerevisiae, flow cytometry GFP, cherry picks (AID 2272;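 active means GFP response above 150% of the DMSO control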;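 further: ratio of well signal to plate DMSO mean so 100% equals DMSO level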). The conditions noted are these: S. cerevisiae MEP2-GFP strain, 3 h, at 10 µM, stronger effect = higher value.
Assay [4] is described as follows: AGP1-GFP expression modulators, hit retest, confirmation, cell-based, flow cytometry, S. cerevisiae, cherry picks (AID 2273).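 Further: median GFP channel fluorescence over the whole cell population gate.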 The settings on record: S. cerevisiae AGP1-GFP strain, 3 h, at 10 µM.
Assay [5] in a line: modulators of CIT2-GFP expression in yeast, confirmation, S. cerevisiae, GFP fusion, cherry picks, mother/daughter gates (AID 2274). The conditions noted are these: S. cerevisiae CIT2-GFP strain, flow cytometry, 3 h, at 10 µM, stronger effect = higher value.
The mark [6] stands for this setting: measured here: daughter cell gate.
The mark [7] stands for this setting: measured here: mother cell gate.
Where [8] appears, read: measured here: daughter cell gate response.
[9] abbreviates: measured here: mother cell gate response.

Eight molecules from PubChem BioAssay can be followed below.

Calls of active or inactive are those of the source.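 How the source made its calls, unless noted: active means GFP response above 150% of the DMSO level; inconclusive means fewer than 70 events counted for a yeast strain; inactive means the rest.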

With `Cc1cccc(CSc2cccc3cccnc23)c1`, the GFP response vs DMSO in assay [1] was 92.3% (inactive); in assay [1] (setting [6]) it was 91.3%; in assay [1] (setting [7]), 92.1%; in assay [3], 97.2% (inactive). Also, the GFP response relative to DMSO in assay [2] was 130% (inactive); in assay [2] (setting [8]) it was 125%; in assay [2] (setting [9]), 132%. The GFP response, % of DMSO was 89.1% (inactive) in assay [4], 88.9% (inactive) in assay [5], 90.5% in assay [5] (setting [6]) and 85.9% in assay [5] (setting [7]).

Consider `CCOC(=O)c1c(C)[nH]c(C)c1C(=O)COC(=O)c1cc2ccccc2cc1O`, for which the GFP response vs DMSO in assay [1] was 96.2% (inactive); in assay [1] (setting [6]) it was 97.3%; in assay [1] (setting [7]), 94.8%; in assay [3], 103% (inactive). The figures for the GFP response relative to DMSO in assay [2], in assay [2] (setting [8]) and in assay [2] (setting [9]) were 106% (inactive), 104% and 109%, respectively. For the same molecule, the GFP response, % of DMSO in assay [4] is 103% (inactive); in assay [5] it was 98.4% (inactive); in assay [5] (setting [6]) it was 96.8%; in assay [5] (setting [7]), 96.7%.

In the case of `O=C(NCc1ccc2c(c1)OCO2)c1nc(S(=O)(=O)Cc2ccccc2F)ncc1Cl`, the GFP response vs DMSO in assay [1] is 99.1% (inactive); in assay [1] (setting [6]), 99.3%; in assay [1] (setting [7]), 97.8%; in assay [3] it was 103% (inactive). Besides, the values for the GFP response relative to DMSO in assay [2], in assay [2] (setting [8]) and in assay [2] (setting [9]) were 101% (inactive), 104% and 102%, respectively. The GFP response, % of DMSO in assay [4] is 100% (inactive); in assay [5], 94.4% (inactive); in assay [5] (setting [6]), 94%; in assay [5] (setting [7]), 96%.

`S=c1[nH]nc(NCCCN2CCOCC2)s1`: the GFP response vs DMSO is 96% (inactive) in assay [1], 97.1% in assay [1] (setting [6]), 95.1% in assay [1] (setting [7]) and 103% (inactive) in assay [3]. For the same molecule, the results for the GFP response relative to DMSO in assay [2], in assay [2] (setting [8]) and in assay [2] (setting [9]) were 101% (inactive), 101% and 102%, respectively. Moreover, the GFP response, % of DMSO in assay [4] is 106% (inactive); in assay [5], 102% (inactive); in assay [5] (setting [6]) it was 100%; in assay [5] (setting [7]) it was 103%.

With `O=C1c2ccccc2C(=O)N1OS(=O)(=O)c1ccc(F)cc1`, the GFP response vs DMSO in assay [1] was 74% (inactive); in assay [1] (setting [6]) it was 89.4%; in assay [1] (setting [7]) it was 61.9%; in assay [3], 103% (inactive). For the same molecule, the GFP response relative to DMSO in assay [2] is 127% (inactive); in assay [2] (setting [8]), 129%; in assay [2] (setting [9]), 129%. Further, the GFP response, % of DMSO in assay [4] was 102% (inactive); in assay [5], 121% (inactive); in assay [5] (setting [6]) it was 103%; in assay [5] (setting [7]), 99.7%.

Take `O=C(O)CCc1ccc(-c2ccc(Cl)cc2)o1`: the GFP response vs DMSO in assay [1] is 99% (inactive); in assay [1] (setting [6]), 91.7%; in assay [1] (setting [7]) it was 97.2%; in assay [3], 99% (inactive). For the same molecule, the GFP response relative to DMSO in assay [2] was 138% (inactive); in assay [2] (setting [8]) it was 128%; in assay [2] (setting [9]), 140%. Further, the GFP response, % of DMSO in assay [4] is 85.4% (inactive); in assay [5] it was 94.4% (inactive); in assay [5] (setting [6]) it was 88.4%; in assay [5] (setting [7]), 94.4%.

Consider `Cc1ccn2c(NC3CCCCC3)c(-c3cccc(-c4cccc(Cl)c4)c3)nc2c1`, for which the GFP response vs DMSO is 95% (inactive) in assay [1], 92.1% in assay [1] (setting [6]), 95.8% in assay [1] (setting [7]) and 108% (inactive) in assay [3]. For the same molecule, the GFP response relative to DMSO in assay [2] was 110% (inactive); in assay [2] (setting [8]) it was 102%; in assay [2] (setting [9]), 112%. Moreover, the GFP response, % of DMSO in assay [4] was 92.5% (inactive); in assay [5], 93.5% (inactive); in assay [5] (setting [6]), 98.3%; in assay [5] (setting [7]), 88.6%.

With `O=[N+]([O-])/C=C/c1cn(Cc2ccc(F)cc2)c2ccccc12`, the GFP response vs DMSO in assay [1] is 103% (inactive); in assay [1] (setting [6]), 104%; in assay [1] (setting [7]), 102%; in assay [3], 105% (inactive). Also, the GFP response relative to DMSO in assay [2] was 113% (inactive); in assay [2] (setting [8]), 110%; in assay [2] (setting [9]), 115%. For the same molecule, the GFP response, % of DMSO in assay [4] is 94.5% (inactive); in assay [5], 104% (inactive); in assay [5] (setting [6]) it was 105%; in assay [5] (setting [7]) it was 101%.
